Data set [1] has as its target T1, Protein deacetylase HDAC6 (Mus musculus) (UniProt Q9Z2V5).
T1 sequence (whole entry): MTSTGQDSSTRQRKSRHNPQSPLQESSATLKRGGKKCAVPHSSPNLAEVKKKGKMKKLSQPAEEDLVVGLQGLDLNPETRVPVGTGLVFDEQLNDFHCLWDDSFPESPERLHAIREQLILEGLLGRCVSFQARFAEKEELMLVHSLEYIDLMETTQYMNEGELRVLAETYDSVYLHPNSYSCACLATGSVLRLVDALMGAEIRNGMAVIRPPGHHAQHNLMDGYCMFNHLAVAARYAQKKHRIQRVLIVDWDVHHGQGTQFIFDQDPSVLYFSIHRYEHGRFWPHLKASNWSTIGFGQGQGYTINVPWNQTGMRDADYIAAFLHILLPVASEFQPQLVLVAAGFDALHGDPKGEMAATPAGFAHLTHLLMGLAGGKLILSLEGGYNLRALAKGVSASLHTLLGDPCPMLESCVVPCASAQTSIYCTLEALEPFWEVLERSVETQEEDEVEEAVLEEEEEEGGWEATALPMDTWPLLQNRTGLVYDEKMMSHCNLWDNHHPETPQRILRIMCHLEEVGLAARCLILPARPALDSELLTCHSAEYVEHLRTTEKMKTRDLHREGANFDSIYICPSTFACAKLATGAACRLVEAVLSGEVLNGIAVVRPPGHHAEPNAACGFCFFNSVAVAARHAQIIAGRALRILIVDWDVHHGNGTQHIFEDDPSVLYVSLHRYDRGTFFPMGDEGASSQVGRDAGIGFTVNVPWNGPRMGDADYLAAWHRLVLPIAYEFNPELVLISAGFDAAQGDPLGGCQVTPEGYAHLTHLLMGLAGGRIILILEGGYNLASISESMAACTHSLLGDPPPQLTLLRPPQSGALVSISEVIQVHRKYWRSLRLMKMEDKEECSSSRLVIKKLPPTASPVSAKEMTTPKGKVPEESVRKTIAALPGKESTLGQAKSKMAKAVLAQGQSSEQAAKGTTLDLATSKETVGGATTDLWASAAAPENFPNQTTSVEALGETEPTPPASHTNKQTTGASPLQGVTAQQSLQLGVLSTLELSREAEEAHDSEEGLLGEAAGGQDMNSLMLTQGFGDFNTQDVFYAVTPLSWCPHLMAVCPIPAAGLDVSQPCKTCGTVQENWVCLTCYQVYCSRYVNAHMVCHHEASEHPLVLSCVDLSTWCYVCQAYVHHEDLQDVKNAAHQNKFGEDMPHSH
The data set can be described thus: Inhibition of HDAC6 in mouse Neuro-2a cells transfected with pCAX FLAG APP and pRK5-EGFP-Tau P301L plasmids assessed as increase in HSP90 acetylation at 1 uM after 24 hrs by coimmunoprecipitation analysis. The class given is cell-based. In outline: (§1)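 SH-SY5Y and Neuro-2a cells cotransfected 24 h with APP695/Tau P301L plasmids, treated 24 h at 1 µM (ACY-1215 reference). 30 µg lysate immunoprecipitated overnight at 4 °C with anti-HDAC6 or anti-acetyl-lysine antibodies plus protein A/G beads, run on 8% SDS-PAGE, probed for Hsp90; Hsp70 by immunoblot. Three independent experiments.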

The target in data set [2] is T1, Protein deacetylase HDAC6 (Mus musculus). The data set is described as follows: Inhibition of HDAC6 in mouse Neuro-2a cells transfected with pCAX FLAG APP and pRK5-EGFP-Tau P301L plasmids assessed as increase in HSP70 protein expression 1 uM after 24 hrs by Western blot analysis. The format is cell-based. In outline: as §1
Data set [3] can be described thus: Plasma concentration in Sprague-Dawley rat at 50 mg/kg, po after 1 hr by HPLC-MS/MS analysis. The format is ADME, organism-based.
A short description of data set [4]: Plasma concentration in Sprague-Dawley rat at 50 mg/kg, po after 3 hrs by HPLC-MS/MS analysis. The format is ADME, organism-based.
Data set [5] can be described thus: Toxicity in Balb/c mouse assessed as survival rate at 1000 mg/kg, ip qd administered for 6 days followed by 1 week recovery (reference value: 100%). The class given is organism-based. The following applies: in vivo.
In data set [6] the target is T2, Protein deacetylase HDAC6 (Homo sapiens) (UniProt Q9UBN7).
T2 sequence (whole entry): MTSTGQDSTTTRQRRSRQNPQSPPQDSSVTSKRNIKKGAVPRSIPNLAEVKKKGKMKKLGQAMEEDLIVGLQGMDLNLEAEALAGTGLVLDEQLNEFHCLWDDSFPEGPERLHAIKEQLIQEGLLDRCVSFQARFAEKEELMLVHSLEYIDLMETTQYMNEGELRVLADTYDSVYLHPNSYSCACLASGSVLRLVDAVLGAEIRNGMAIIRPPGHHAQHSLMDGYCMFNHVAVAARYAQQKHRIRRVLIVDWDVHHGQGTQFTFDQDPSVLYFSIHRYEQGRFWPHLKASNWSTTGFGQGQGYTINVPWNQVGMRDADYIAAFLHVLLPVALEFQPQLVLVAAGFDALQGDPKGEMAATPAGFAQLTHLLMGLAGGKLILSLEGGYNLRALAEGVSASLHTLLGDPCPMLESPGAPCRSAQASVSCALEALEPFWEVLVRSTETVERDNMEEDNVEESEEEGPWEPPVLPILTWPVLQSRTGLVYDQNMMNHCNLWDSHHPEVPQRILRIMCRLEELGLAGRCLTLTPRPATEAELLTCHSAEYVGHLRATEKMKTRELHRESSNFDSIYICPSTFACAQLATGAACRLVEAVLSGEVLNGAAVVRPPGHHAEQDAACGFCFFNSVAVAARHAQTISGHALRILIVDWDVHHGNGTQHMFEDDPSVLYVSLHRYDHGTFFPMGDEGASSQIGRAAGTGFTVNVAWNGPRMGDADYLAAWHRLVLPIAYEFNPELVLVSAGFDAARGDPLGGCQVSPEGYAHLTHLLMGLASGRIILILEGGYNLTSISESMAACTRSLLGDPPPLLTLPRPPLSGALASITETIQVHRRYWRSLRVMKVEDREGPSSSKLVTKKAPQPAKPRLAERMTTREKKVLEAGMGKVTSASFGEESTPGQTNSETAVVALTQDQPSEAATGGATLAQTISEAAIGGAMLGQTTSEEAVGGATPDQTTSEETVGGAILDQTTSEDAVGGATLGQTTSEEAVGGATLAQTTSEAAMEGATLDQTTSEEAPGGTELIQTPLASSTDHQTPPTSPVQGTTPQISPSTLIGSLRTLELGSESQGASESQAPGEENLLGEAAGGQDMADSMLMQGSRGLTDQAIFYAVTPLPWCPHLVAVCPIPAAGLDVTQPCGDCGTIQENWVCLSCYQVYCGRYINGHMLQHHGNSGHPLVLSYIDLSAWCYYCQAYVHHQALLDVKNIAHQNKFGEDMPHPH
The data set can be described thus: Inhibition of HDAC6 in human SH-SY5Y cells assessed as increase in acetylation of alpha-tubulin at 0.1 to 1 uM after 24 hrs by Western blot analysis. The class given is cell-based. The method in brief: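 SH-SY5Y cells in MEM with 10% FBS at 37 °C, 5% CO2, treated 24 h at 0.1–1 µM. Lysates in HEPES/Triton buffer; 20 µg protein run on SDS-PAGE and immunoblotted for acetyl-α-tubulin, α-tubulin, acetyl-histone H3 and histone H3 with ECL detection.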

The source made the active and inactive calls. The calls are words filed in the database; no cut-off is given here.

As to `COc1ccc(C(=O)c2ccc3c(ccn3Cc3ccc(C(=O)NO)cc3)c2)cc1`, the inhibition entry in data set [1], in data set [2] and in data set [6] was “Active” in each case. The concentration at 1 h in data set [3] is 8.5 ng/mL. In data set [4], this molecule registered a concentration at 3 h of 7.3 ng/mL. Also, the survival in data set [5] came to 100%.

The values are drawn from ChEMBL document CHEMBL4196108, “5-Aroylindoles Act as Selective Histone Deacetylase 6 Inhibitors Ameliorating Alzheimer's Disease Phenotypes” (J Med Chem, 2018).
